Measured values: ChEMBL document CHEMBL2412955, “Synthesis and antibacterial activities of N-substituted-glycinyl 1H-1,2,3-triazolyl oxazolidinones” (2013)
Converted amounts (≈) assume the structure as drawn.

Tests used:
Assay type in all cases: functional
Staphylococcus aureus [1] = experiment: Ratio of MIC for Staphylococcus aureus ATCC 25923 to MIC for Staphylococcus aureus ATCC 25923 in presence of human plasma
In short: (§1)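 To gauge plasma protein binding and/or plasma instability, MIC was determined in Mueller-Hinton broth containing 50% human plasma. Linezolid served as a reference agent. Ratio compares this MIC with the MIC obtained without plasma.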

Staphylococcus aureus [2] = experiment: Antibacterial activity against Staphylococcus aureus ATCC 25923 after 18 hrs by […] in presence of human plasma; conditions: ATCC 25923, Plasma; in short: as §1
Staphylococcus aureus [3] = experiment: Antibacterial activity against Staphylococcus aureus ATCC 25923 after 18 hrs by NCCLS agar dilution method; conditions: ATCC 25923, 18 h
In short: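 Plain Mueller-Hinton agar, agar dilution per NCCLS, concentrations 0.12–64 µg/ml. Test agents in 80% DMSO in water, linezolid in 40% water in ethanol, vancomycin in water. Final inoculum 10^7 CFU/ml, 35 °C for 18 h. MIC = lowest concentration inhibiting visible growth.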

Moraxella catarrhalis [4] = experiment: Antibacterial activity against Moraxella catarrhalis clinical isolate 3447 after 18 hrs by NCCLS agar dilution method; conditions: clinical isolate 3447, 18 h
In short: (§2)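 NCCLS agar dilution on Mueller-Hinton agar with 5% sheep blood added to support growth. Drug dilutions 0.12–64 µg/ml. Test agents in 80% DMSO in water, linezolid in 40% water in ethanol. Final inoculum 10^7 CFU/ml, 18 h at 35 °C. MIC read as the lowest concentration with no visible growth.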

Moraxella catarrhalis [5] = experiment: Antibacterial activity against Moraxella catarrhalis clinical isolate 2824 after 18 hrs by NCCLS agar dilution method; conditions: clinical isolate 2824, 18 h; in short: as §2
Moraxella catarrhalis [6] = experiment: Antibacterial activity against Moraxella catarrhalis clinical isolate 255 after 18 hrs by NCCLS agar dilution method; conditions: clinical isolate 255, 18 h; in short: as §2
Moraxella catarrhalis [7] = experiment: Antibacterial activity against Moraxella catarrhalis clinical isolate 138 after 18 hrs by NCCLS agar dilution method; conditions: clinical isolate 138, 18 h; in short: as §2
Moraxella catarrhalis [8] = experiment: Antibacterial activity against Moraxella catarrhalis clinical isolate 125 after 18 hrs by NCCLS agar dilution method; conditions: clinical isolate 125, 18 h; in short: as §2
Moraxella catarrhalis [9] = experiment: Antibacterial activity against Moraxella catarrhalis clinical isolate 112 after 18 hrs by NCCLS agar dilution method; conditions: clinical isolate 112, 18 h; in short: as §2
Moraxella catarrhalis [10] = experiment: Antibacterial activity against Moraxella catarrhalis clinical isolate 36 after 18 hrs by NCCLS agar dilution method; conditions: clinical isolate 36, 18 h; in short: as §2
Moraxella catarrhalis [11] = experiment: Antibacterial activity against Moraxella catarrhalis clinical isolate 1 after 18 hrs by NCCLS agar dilution method; conditions: clinical isolate 1, 18 h; in short: as §2
Moraxella catarrhalis [12] = experiment: Ratio of linezolid MIC to compound MIC for Moraxella catarrhalis ATCC 8176
Moraxella catarrhalis [13] = experiment: Antibacterial activity against Moraxella catarrhalis ATCC 8176 after 18 hrs by NCCLS agar dilution method; conditions: ATCC 8176, 18 h; in short: as §2
Streptococcus pneumoniae [14] = experiment: Antibacterial activity against penicillin-resistant Streptococcus pneumoniae after 18 hrs by NCCLS agar dilution method
In short: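 Agar dilution was run on Mueller-Hinton agar supplemented with 5% sheep blood, with drug dilutions from 0.12 to 64 µg/ml. Test compounds were dissolved in 80% DMSO in water. Final inoculum was 10^7 CFU/ml, incubated at 35 °C for 18 h. MIC was the lowest concentration preventing visible growth.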

Haemophilus influenzae = experiment: Antibacterial activity against Haemophilus influenzae ATCC 49247 after 18 hrs by NCCLS agar dilution method; conditions: ATCC 49247, 18 h; in short: as §2
Escherichia coli = experiment: Antibacterial activity against Escherichia coli ATCC 25922 after 18 hrs by NCCLS agar dilution method; conditions: ATCC 25922, 18 h
In short: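 Agar dilution per NCCLS on Mueller-Hinton agar, drug dilutions 0.12–64 µg/ml. Linezolid dissolved in 40% water in ethanol, vancomycin in water, test agents in 80% DMSO in water. Inoculum 10^7 CFU/ml (final), incubated 35 °C for 18 h. MIC is the lowest concentration preventing visible growth.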

Enterococcus [15] = experiment: Antibacterial activity against vancomycin-resistant Enterococcus after 18 hrs by NCCLS agar dilution method
In short: (§3)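 Clinical isolates were tested by agar dilution on Mueller-Hinton agar with drug dilutions from 0.12 to 64 µg/ml. Test compounds were dissolved in 80% DMSO in water. Final inoculum was 10^7 CFU/ml, incubated at 35 °C for 18 h. MIC was the lowest concentration inhibiting visible growth.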

Enterococcus [16] = experiment: Antibacterial activity against vancomycin-susceptible Enterococcus after 18 hrs by NCCLS agar dilution method; in short: as §3
Staphylococcus [17] = experiment: Antibacterial activity against methicillin-susceptible coagulase-negative Staphylococcus after 18 hrs by NCCLS agar dilution method; in short: as §3
Staphylococcus [18] = experiment: Antibacterial activity against methicillin-resistant coagulase-negative Staphylococcus after 18 hrs by NCCLS agar dilution method; in short: as §3
Staphylococcus aureus [19] = experiment: Antibacterial activity against methicillin-susceptible Staphylococcus aureus after 18 hrs by NCCLS agar dilution method; in short: as §3
Staphylococcus aureus [20] = experiment: Antibacterial activity against methicillin-resistant Staphylococcus aureus after 18 hrs by NCCLS agar dilution method; in short: as §3
Streptococcus pneumoniae [21] = experiment: Ratio of PH084 MIC to compound MIC for penicillin-resistant Streptococcus pneumoniae
Enterococcus [22] = experiment: Ratio of PH084 MIC to compound MIC for vancomycin-susceptible Enterococcus
Staphylococcus [23] = experiment: Ratio of PH084 MIC to compound MIC for methicillin-susceptible coagulase-negative Staphylococcus
Staphylococcus aureus [24] = experiment: Ratio of PH084 MIC to compound MIC for methicillin-susceptible Staphylococcus aureus
Streptococcus pneumoniae [25] = experiment: Ratio of PH027 MIC to compound MIC for penicillin-resistant Streptococcus pneumoniae
Enterococcus [26] = experiment: Ratio of PH027 MIC to compound MIC for vancomycin-susceptible Enterococcus
Staphylococcus [27] = experiment: Ratio of PH027 MIC to compound MIC for methicillin-susceptible coagulase-negative Staphylococcus
Staphylococcus aureus [28] = experiment: Ratio of PH027 MIC to compound MIC for methicillin-susceptible Staphylococcus aureus
Streptococcus pneumoniae [29] = experiment: Ratio of linezolid MIC to compound MIC for penicillin-resistant Streptococcus pneumoniae
Enterococcus [30] = experiment: Ratio of linezolid MIC to compound MIC for vancomycin-susceptible Enterococcus
Staphylococcus [31] = experiment: Ratio of linezolid MIC to compound MIC for methicillin-susceptible coagulase-negative Staphylococcus
Staphylococcus aureus [32] = experiment: Ratio of linezolid MIC to compound MIC for methicillin-susceptible Staphylococcus aureus

| Structure (SMILES) | MIC (Staphylococcus aureus [2]) [µg/mL] | MIC (Staphylococcus aureus [3]) [µg/mL] | MIC (Moraxella catarrhalis [4]) [µg/mL] | MIC (Moraxella catarrhalis [5]) [µg/mL] | MIC (Moraxella catarrhalis [6]) [µg/mL] | MIC (Moraxella catarrhalis [7]) [µg/mL] | MIC (Moraxella catarrhalis [8]) [µg/mL] | MIC (Moraxella catarrhalis [9]) [µg/mL] | MIC (Moraxella catarrhalis [10]) [µg/mL] | MIC (Moraxella catarrhalis [11]) [µg/mL] | Ratio (Moraxella catarrhalis [12]) | MIC (Moraxella catarrhalis [13]) [µg/mL] | MIC (Streptococcus pneumoniae [14]) [µg/mL] | MIC (Haemophilus influenzae) [µg/mL] | MIC (Escherichia coli) [µg/mL] | MIC (Enterococcus [15]) [µg/mL] | MIC (Enterococcus [16]) [µg/mL] | MIC (Staphylococcus [17]) [µg/mL] | MIC (Staphylococcus [18]) [µg/mL] | MIC (Staphylococcus aureus [19]) [µg/mL] | other results |
| --- | --- | --- | --- | --- | --- | --- | --- | --- | --- | --- | --- | --- | --- | --- | --- | --- | --- | --- | --- | --- | --- |
| Cc1cn(C[C@H]2CN(c3ccc(N4CCN(C(=O)CNC(=O)c5cc([N+](=O)[O-])cc([N+](=O)[O-])c5)CC4)c(F)c3)C(=O)O2)nn1 | 8 | 2 (≈ 3.27 µM) | 0.5 (≈ 0.818 µM) | 1 (≈ 1.64 µM) | 0.5 (≈ 0.818 µM) | 1 (≈ 1.64 µM) | 0.5 (≈ 0.818 µM) | 0.5 (≈ 0.818 µM) | 1 (≈ 1.64 µM) | 1 (≈ 1.64 µM) | 8 | 1 (≈ 1.64 µM) | 0.25 (≈ 0.409 µM) | > 16 | > 64 | 2 (≈ 3.27 µM) | 1 (≈ 1.64 µM) | 1 (≈ 1.64 µM) | 1 (≈ 1.64 µM) | 1 (≈ 1.64 µM) | Ratio (Staphylococcus aureus [1]): 4; MIC (Staphylococcus aureus [20]): 1 µg/mL (≈ 1.64 µM) |
| O=C(NCC(=O)N1CCN(c2ccc(N3C[C@H](Cn4ccnn4)OC3=O)cc2F)CC1)c1ccc([N+](=O)[O-])o1 | < 0.25 | < 0.25 | 1 (≈ 1.84 µM) | 1 (≈ 1.84 µM) | 1 (≈ 1.84 µM) | 1 (≈ 1.84 µM) | 1 (≈ 1.84 µM) | 1 (≈ 1.84 µM) | 1 (≈ 1.84 µM) | 1 (≈ 1.84 µM) | 8 | 1 (≈ 1.84 µM) | < 0.25 | 8 (≈ 14.7 µM) | > 64 | 0.25 (≈ 0.461 µM) | 0.25 (≈ 0.461 µM) | 0.06 (≈ 0.111 µM) | 0.06 (≈ 0.111 µM) | 0.06 (≈ 0.111 µM) | Ratio (Streptococcus pneumoniae [21]): 4; Ratio (Enterococcus [22]): 4; Ratio (Staphylococcus [23]): 4; Ratio (Staphylococcus aureus [24]): 4; Ratio (Streptococcus pneumoniae [25]): 4; Ratio (Enterococcus [26]): 4; Ratio (Staphylococcus [27]): 4; Ratio (Staphylococcus aureus [28]): 4; Ratio (Streptococcus pneumoniae [29]): 4; Ratio (Enterococcus [30]): 4; Ratio (Staphylococcus [31]): 4; Ratio (Staphylococcus aureus [32]): 4; MIC (Staphylococcus aureus [20]): 0.06 µg/mL (≈ 0.111 µM) |
| Cc1cn(C[C@H]2CN(c3ccc(N4CCN(C(=O)CNC(=O)c5ccc([N+](=O)[O-])o5)CC4)c(F)c3)C(=O)O2)nn1 | < 0.25 | < 0.25 | 1 (≈ 1.8 µM) | 1 (≈ 1.8 µM) | 1 (≈ 1.8 µM) | 1 (≈ 1.8 µM) | 1 (≈ 1.8 µM) | 1 (≈ 1.8 µM) | 1 (≈ 1.8 µM) | 1 (≈ 1.8 µM) | 16 | 0.5 (≈ 0.898 µM) | < 0.25 | 2 (≈ 3.59 µM) | 16 (≈ 28.8 µM) | 0.5 (≈ 0.898 µM) | 0.25 (≈ 0.449 µM) | 0.06 (≈ 0.108 µM) | 0.06 (≈ 0.108 µM) | 0.06 (≈ 0.108 µM) | Ratio (Streptococcus pneumoniae [21]): 4; Ratio (Enterococcus [22]): 4; Ratio (Staphylococcus [23]): 4; Ratio (Staphylococcus aureus [24]): 4; Ratio (Streptococcus pneumoniae [25]): 4; Ratio (Enterococcus [26]): 4; Ratio (Staphylococcus [27]): 4; Ratio (Staphylococcus aureus [28]): 4; Ratio (Streptococcus pneumoniae [29]): 4; Ratio (Enterococcus [30]): 4; Ratio (Staphylococcus [31]): 4; Ratio (Staphylococcus aureus [32]): 4; MIC (Staphylococcus aureus [20]): 0.06 µg/mL (≈ 0.108 µM) |
